These entries were drawn from the full list.
Apaf-1 act = activators of human Apaf-1 apoptosome. O14727. Apaf-1 apoptosome caspase-3 activation, DEVD-Rh110 fluorescence; active compounds read low. activity change, negative = activation, % at 20 µM. 330,000 compounds, 0.31% hits. AID 489031;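 active = activity change at or below -40% at 20 µM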
Target sequence (O14727 whole entry, looked up): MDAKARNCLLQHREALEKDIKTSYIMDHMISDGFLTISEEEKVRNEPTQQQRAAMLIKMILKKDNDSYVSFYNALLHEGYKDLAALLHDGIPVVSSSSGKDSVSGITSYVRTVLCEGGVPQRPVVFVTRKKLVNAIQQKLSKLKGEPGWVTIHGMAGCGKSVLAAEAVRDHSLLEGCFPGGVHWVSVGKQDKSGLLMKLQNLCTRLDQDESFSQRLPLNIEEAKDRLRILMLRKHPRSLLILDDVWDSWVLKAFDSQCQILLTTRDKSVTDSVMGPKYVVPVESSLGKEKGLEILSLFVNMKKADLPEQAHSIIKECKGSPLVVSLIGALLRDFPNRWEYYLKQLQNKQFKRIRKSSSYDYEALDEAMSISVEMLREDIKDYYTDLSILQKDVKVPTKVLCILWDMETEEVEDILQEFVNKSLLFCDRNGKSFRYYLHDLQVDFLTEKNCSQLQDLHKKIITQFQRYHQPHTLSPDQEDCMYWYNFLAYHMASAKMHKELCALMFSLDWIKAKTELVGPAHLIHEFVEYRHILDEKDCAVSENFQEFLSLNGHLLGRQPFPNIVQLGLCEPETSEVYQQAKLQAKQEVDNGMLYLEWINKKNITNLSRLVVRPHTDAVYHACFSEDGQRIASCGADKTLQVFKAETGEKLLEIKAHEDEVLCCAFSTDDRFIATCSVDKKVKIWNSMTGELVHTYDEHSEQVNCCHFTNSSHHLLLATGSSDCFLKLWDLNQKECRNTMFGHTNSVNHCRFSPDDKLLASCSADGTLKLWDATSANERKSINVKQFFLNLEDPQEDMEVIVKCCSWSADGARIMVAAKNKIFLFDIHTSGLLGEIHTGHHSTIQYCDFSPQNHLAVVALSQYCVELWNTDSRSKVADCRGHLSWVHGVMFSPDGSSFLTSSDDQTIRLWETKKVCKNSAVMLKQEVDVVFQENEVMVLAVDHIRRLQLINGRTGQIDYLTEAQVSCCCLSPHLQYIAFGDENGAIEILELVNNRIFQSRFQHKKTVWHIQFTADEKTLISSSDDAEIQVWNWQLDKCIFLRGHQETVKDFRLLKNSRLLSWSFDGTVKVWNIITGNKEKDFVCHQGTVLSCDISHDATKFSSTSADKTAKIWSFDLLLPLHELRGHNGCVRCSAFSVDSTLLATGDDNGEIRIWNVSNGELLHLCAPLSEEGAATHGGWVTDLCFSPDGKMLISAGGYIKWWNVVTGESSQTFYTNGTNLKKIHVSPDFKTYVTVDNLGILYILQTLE
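Material: biochemical Apaf-1 apoptosome reconstitution; Medium: 20 mM HEPES buffer, pH 7.5, containing CHAPS and BSA; Reagent: dATP, cytochrome c, and (Z-DEVD)2-Rh110 caspase-3 substrate; Times: 30 min preincubation, 50 min reaction, room temperature; Signal: Rh110 fluorescence, excitation 480 nm, emission 540 nm; Measure: Caspase-3 activity via Apaf-1.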
Rh110 interf act = Rh110 signal interference in Apaf-1 activator counter-screen. shares compounds with Apaf-1 act. Rh110 fluorescence interference, quenched caspase reaction, Ex480/Em540. fluorescence interference (activity change), % at 20 µM, hits read low. 980 tested, under 10 active. AID 504616;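 active = mean activity change at or below -40% when tested at 20 µM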
Apaf-1 act conf2 = confirmation of human Apaf-1 activators | shares compounds with Apaf-1 act | 980 compounds, 5% hits | reconstituted apoptosome caspase-3 activity, DEVD-Rh110 fluorescence; active compounds read low | activity change, negative = activation, % at 20 µM;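 active = mean activity change at or below -40%, meaning activation of 40% or more, at 20 µM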
* = called active by the depositor.

SMILES | Apaf-1 act | others
C#CCOCCOCCOCCNc1nc(N2CCN(C(=O)CCCCCCCCCCNC(=O)[C@@H](CCSC)n3cc(CCO)nn3)CC2)nc(N2CCN(C(=O)CCCCCCCCCCNC(=O)[C@H]([C@@H](C)CC)n3cc(CCCCCN)nn3)CC2)n1 | 51
Oc1c(Br)cc(Br)cc1C=Nc1cccnc1 | 79
COc1cc2[nH]c(C(=O)NN)c(N)c2cc1OC | 48
CC(=O)OCC(=O)[C@@]1(O)CC[C@H]2[C@@H]3CCC4=CC(=O)CC[C@]4(C)[C@H]3[C@@H](O)C[C@@]21C | -4
CCOC(=O)NNc1ccc2nonc2c1[N+](=O)[O-] | 96
Cc1ccc(/C=N/NC(=O)CNC(=O)c2ccc(S(=O)(=O)N3CCCC3)cc2)o1 | -522* | Rh110 interf act=11;Apaf-1 act conf2=8
CNS(=O)(=O)/C=C/c1ccccc1 | -407* | Rh110 interf act=-8;Apaf-1 act conf2=11
O=C(NNC(=S)Nc1ccc(Cl)cc1)c1ccccc1 | -66* | Rh110 interf act=-3;Apaf-1 act conf2=5
O=C(O)c1cccc(NC2=C(n3nnc4ccccc43)C(=O)c3ccccc3C2=O)c1 | 58
COc1ccc(OCC(=O)N/N=C(\C)c2cccs2)cc1 | -81* | Rh110 interf act=2;Apaf-1 act conf2=15
CCC(C)(C)c1ccc(OCCCC[n+]2cccc(C)c2C)c(C(C)(C)CC)c1 | 69
COCCCn1c(=O)c2sccc2n(Cc2ccccc2C)c1=O | 60
O=[N+]([O-])c1c(Nc2ccccn2)cc(Cl)c2nonc12 | 91
Cc1oc2c(c1C(=O)N1CCC(C)CC1)C(=O)c1ccccc1C2=O | 42
CCN(CC)C(=O)CSc1nc2ccccc2c(=O)n1CC | -176* | Rh110 interf act=5;Apaf-1 act conf2=5
Cc1cccc(/C=N/NC(=O)C(C)Nc2cccc3ccccc23)n1 (stereo not given) | 91
CC(C)(C)c1cc(C(=O)N/N=C/c2ccc(-c3ccccc3[N+](=O)[O-])o2)n[nH]1 | 42
COC(=O)CCC(=O)OC1(C)C(=O)C2=CN(CCN3CCOCC3)C(c3ccc(OC)cc3)=CC2=C(Br)C1=O (stereo not given) | 86
COC1=C(Nc2ccccc2)C(=O)c2ccccc2C1=O | 61
Cc1cc(Br)ccc1OCCCCN1CCC(C)CC1 | -57* | Rh110 interf act=-3;Apaf-1 act conf2=11
C#CCOCCOCCOCCNc1nc(N2CCN(C(=O)CCCCCCCCCCNC(=O)Cn3cc(CCCCCN)nn3)CC2)nc(N2CCN(C(=O)CCCCCCCCCCNC(=O)[C@H]([C@@H](C)CC)n3cc(CCCCN=C(N)N)nn3)CC2)n1 | 85
CC1=NN(c2ccc(C)c(C)c2)C(=O)C1C(c1cccc(O)c1)C1C(=O)N(c2ccc(C)c(C)c2)N=C1C (stereo not given) | 87
Fc1ccc(/C=N/Nc2nc3ccccc3[nH]2)cc1F | -64* | Rh110 interf act=-4;Apaf-1 act conf2=13
CC1CCN(C2=C(NS(=O)(=O)c3ccc(Cl)cc3)C(=O)c3ccccc3C2=O)CC1 | 46
O=C(O)c1ccc(NC2=C(n3nnc4ccccc43)C(=O)c3ccccc3C2=O)cc1 | 73
SMILES | Apaf-1 act | others
Cc1cc(NC(=O)CCC(=O)N(CC(=O)NCC2CCCO2)Cc2ccc(F)cc2)no1 (stereo not given) | -45* | Rh110 interf act=-2;Apaf-1 act conf2=2
CCC1C(=O)N=C(SCC(=O)Nc2nc3ccccc3s2)NC1=O (stereo not given) | 70
NC1=NC[C@@H](Cc2ccc(O)cc2)N1CCCCC1CCCCC1 | 51
C=C[C@@H]1CN2CCC1C[C@@H]2[C@@H](O)c1ccnc2ccc(OC)cc12 (stereo not given in full) | 1
Cc1cc(OCC(=O)NCCO)ccc1Cl | -53* | Rh110 interf act=7;Apaf-1 act conf2=11
COCCCNC(=O)c1c(N)n(-c2ccccc2)c2nc3ccccc3nc12 | 84
O=C(CCn1c2c(c3ccccc31)CCCC2)NNC(=O)c1ccc([N+](=O)[O-])cc1 | 81
CN(CC(=O)Nc1ccccc1N1CCOCC1)CC(=O)Nc1ccc(F)c(F)c1F | -72* | Rh110 interf act=8;Apaf-1 act conf2=12
O=[N+]([O-])c1cccc(C=Nc2cccc3ccccc23)c1O | 93
CCOc1ccc(C(=O)Nc2sc3c(c2C(=O)OC)CC(C)(C)NC3(C)C)cc1 | 41
CC(C)(C)C(=O)[C@@H]1[C@@H]2C(=O)N(C3CCCCC3)C(=O)[C@@H]2[C@H]2c3ccccc3C=CN12 | 64
CCOC(=O)C1CCCN(C2CCN(Cc3nc(Cc4ccccc4)no3)CC2)C1 (stereo not given) | -72* | Rh110 interf act=0;Apaf-1 act conf2=11
CC(=O)[C@@H]1[C@@H]2C(=O)N(C3CCCCC3)C(=O)[C@@H]2C2c3ccccc3C=CN21 (stereo not given in full) | 84
